Compound activity (PubChem BioAssay)
The sample as a whole holds a higher share of hits than the screen did.
Calb biofilm kill: kills Candida albicans biofilms; C. albicans biofilm + clotrimazole, Alamar Blue; inhibition, % at 6 µM; 85,000 compounds, 0.14% hits; AID 834;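 active means inhibition above 20%; inactive means inhibition below 20%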;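 further: preformed 24 hr biofilms exposed to compound for 48 hr; 0% = biofilm without compound and 100% = blank killed by clotrimazole plus chlorhexidine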
H69AR inhibit: growth inhibitors of human H69AR lung tumor cells; H69AR lung tumor viability, ATP luminescence, 72 h; active compounds read low; viability, % at 10 µM; 85,000 compounds, 6% hits; AID 598;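 active means viability at or below 40%; inactive means viability above 40%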;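 further: multidrug resistant small cell line overexpressing MRP-1 efflux transporter; 100% = mean luminescence of untreated control wells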
HCT116 bCat-KO: beta-catenin-lacking colon tumor cell growth suppression | HCT116 beta-catenin knockout viability, CellTiter-Glo, 60 h; active compounds read low | 140,000 compounds, 1.5% hits | viability, % at 10 µM;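 active means viability at or under a set limit, the compound median less 4 SD, cut at about 6% in these data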;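 further: 0% = Hyamine 1622 control at 20 µM and 100% = untreated cell control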
PTEN del growth: suppresses growth of cells with PTEN deletion. viability, % at 10 µM. 140,000 compounds, 1.2% hits. HCT116 PTEN-null viability, CellTiter-Glo, 60 h; active compounds read low. AID 827;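 active means viability at or below a set limit, 4 SD under the median of all tested compounds, cut at about 3.7% in these data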;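 further: PTEN knockout HCT116 line with beta catenin targeted HCT116 as companion control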
HUVEC prolif 384: inhibitors of human endothelial cell proliferation; HUVEC proliferation, CellTiter-Glo luminescence, 72 h; active compounds read low; viability, % at 10 µM (by protocol); 86,000 compounds, 1.1% hits; AID 648;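 active means viability at or below 30%; inactive means viability above 30%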;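 further: 100% = median luminescence of DMSO-only cell control wells on each plate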
Fibroblast inh: blocks proliferation of human lung fibroblasts | LL 47 human lung fibroblast viability, ATP luminescence; active compounds read low | viability, % at 10 µM | 85,000 compounds, 1.1% hits;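 active means viability at or below 50% in the single dose screen; inactive means viability above 50%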;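 further: compound exposure lasted 72 h before the ATP readout; 100% = median luminescence of untreated cell-only wells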
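test system = LL 47 human lung fibroblasts | amount = 1,150 fibroblasts seeded per well | medium = 15% FBS in IMEM | times = overnight cell rest, 72 h compound treatment at 37 °C | measured by = CellTiter-Glo luminescence measuring cellular ATP | read-out = viability percentage against median untreated-cell control | benchmarks = cell-only wells, no compound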
Starred values were filed as active, the others as inactive; . = no result given.

SMILES | Calb biofilm kill | H69AR inhibit | HCT116 bCat-KO | PTEN del growth | HUVEC prolif 384 | Fibroblast inh
COc1cc(C(=O)Nc2cc(-c3ccccc3)[nH]n2)cc(OC)c1OC | 9 | 25* | 67 | 48 | 64 | 83
Cc1ccc(C(NC(=O)C(C)C)c2cc([N+](=O)[O-])c3cccnc3c2O)cc1 (stereo not given) | . | . | 9 | 11 | . | .
COc1ccccc1-c1noc(-c2cccs2)n1 | -5 | 82 | 77 | 80 | 78 | 93
Cc1ccc(NC(=O)CN(C)S(=O)(=O)c2cccc3cccnc23)cc1 | 23* | 100 | 97 | 88 | 108 | 97
CC(C)(C)c1ccc(OCC(=O)N/N=C/c2ccsc2)cc1 | . | . | 101 | 110 | . | .
O=S(=O)(/C=C/c1ccccc1)Oc1ccccc1 | 1 | 7.4* | 97 | . | 77 | 64
CC(=O)c1ccc(N2Cc3ccccc3/C2=N\C(=O)Nc2ccc(Cl)cc2)cc1 | . | . | 78 | 71 | . | .
Cc1nn(-c2ccccc2)c(Cl)c1C(=O)Nc1nnc(C2CCCC2)s1 | 2 | 93 | 91 | 97 | 85 | 101
O=C1/C(=C\c2ccc3ccccc3c2)CCCc2ccccc21 | 7 | 17* | 19 | 18 | 64 | 64
COc1ccc(N(C)C(=O)c2onc3c2CCCC3)cc1 | . | . | 98 | 97 | . | .
COc1ccccc1NC(=O)Cn1nnc(-c2ccccc2NS(=O)(=O)c2ccccc2)n1 | . | . | 65 | 66 | . | .
CCN(CC)c1ccc2cc(-c3nnc(-c4ccccc4)o3)c(=O)oc2c1 | 6 | 22* | 22 | 15 | 57 | 72
Cc1ccnc(NC(=O)c2ccc([N+](=O)[O-])o2)c1 | . | . | 3.5* | 4 | . | .
Cc1cccc(NC(=O)CN2NS(=O)(=O)c3ccccc3C2=O)c1 | . | . | 94 | 95 | . | .
O=C(C(Cc1ccccc1)NS(=O)(=O)c1cccc2cccnc12)N1CCc2ccccc21 (stereo not given) | 11 | 59 | 69 | 73 | 99 | 85
CC(=O)Nc1ccccc1Nc1cc(C#N)c(C#N)cc1[N+](=O)[O-] | 3 | 86 | . | . | 97 | 111
CC(=O)C1=C(c2ccc(Br)cc2)C(=O)c2ccccc2C1=O | . | . | 1.6* | 1.4* | . | .
CN(C)c1ccc(C(=O)c2ccc(O)cc2O)cc1 | 4 | 51 | 98 | 90 | 95 | 109
CCCNC(=O)NC(=O)COC(=O)c1ccc(OC)c(S(=O)(=O)N2CCCc3ccccc32)c1 | 0 | 97 | 95 | 99 | 98 | 93
Cc1ccc(C(=O)/C=C/c2ccc(Br)cc2)o1 | . | . | 2.2* | 1.4* | . | .
O=C1C=CCC(/C=C/c2ccccc2)O1 (stereo not given) | . | . | 4.3* | 4 | . | .
CCn1c(SCC(=O)N2CCC(C(N)=O)(N3CCCCC3)CC2)nc2ccccc2c1=O | 6 | 9.0* | . | . | 81 | 90
Cc1ccc(O)c(-c2cc(C(F)(F)C(F)F)[nH]n2)c1 | 5 | 42 | 96 | 94 | 79 | 93
CC(C)NC(=O)c1sc2nc(-c3cccs3)cc(-c3cccs3)c2c1N | 2 | 76 | 95 | 101 | 74 | 96
O=C(N/C(=C/c1ccc(Cl)cc1)c1nc2ccccc2[nH]1)c1ccco1 | . | . | 77 | 74 | . | .
SMILES | Calb biofilm kill | H69AR inhibit | HCT116 bCat-KO | PTEN del growth | HUVEC prolif 384 | Fibroblast inh
CC1CCN(CC(=O)Nc2cccc(C(=O)Nc3cccc(C(F)(F)F)c3)c2)CC1 | . | . | 54 | 44 | . | .
COc1ccc(-c2c(C)nn3c(N4CCC(C(=O)NCCN(C)C)CC4)cc(C)nc23)cc1OC | 8 | 30* | 69 | 80 | 72 | 83
C/C(=N\NC(=O)C1COc2ccccc2O1)c1ccc(C)o1 (stereo not given) | . | . | 102 | 111 | . | .
COC(=O)c1ccc(CSc2nnc(NC(=O)C3CC(=O)N(c4ccc5c(c4)OCCO5)C3)s2)cc1 (stereo not given) | . | . | 91 | 87 | . | .
CCN(CC)CCN1C(=O)c2oc3ccccc3c(=O)c2C1c1cccc(Br)c1 (stereo not given) | 4 | 37* | 94 | 98 | 101 | 101
COc1cc(C)c(CNc2ccc(OC)c(OC)c2)cc1C | 3 | 36* | 65 | 83 | 86 | .
CCOC(=O)N1CCN(Cc2ccccn2)CC1 | 1 | 98 | 108 | 101 | 110 | 106
Cn1c(C(=O)NC2CCCCC2)cc2c(=O)n(C)c3ccccc3c21 | 8 | 11* | 3.4* | 19 | 61 | 103
COc1cc(/C=C/C(=O)O)cc(S(=O)(=O)NCCO)c1OC | . | . | 95 | 91 | . | .
COc1ccc(N=CC2=C(Nc3ccc(OC)cc3)c3c(C)nn(-c4ccccn4)c3CC2)cc1 | 1 | 39* | . | . | 3.0* | 71
CCOC(=O)/C(=C\Nc1ccccc1C(F)(F)F)Sc1ncc(C(F)(F)F)cc1Cl | 7 | 100 | 73 | 78 | 138 | 104
CC1=CC(C)=Nc2ccc(C)cc2N1 | 2 | 18* | 99 | 97 | 97 | 100
O=C1C(Nc2ccccc2)=C(N2CCCCC2)C(=O)c2ccccc21 | . | . | 29 | 35 | . | .
CCOC(=O)c1ccc2nc(NC(=O)c3cccs3)sc2c1 | 2 | 38* | 74 | 69 | 75 | 88
COc1ccc2c(c1)c(CCN1C(=O)c3ccccc3C1=O)cn2C(=O)c1ccco1 | 6 | 50 | 91 | 88 | 26* | 80
CC(=Nc1ccccc1)C1=C(O)COC1=O | -2 | 105 | 108 | 119 | 115 | 109
C/C(=N\NC(=O)c1cc(-c2cccc([N+](=O)[O-])c2)n[nH]1)c1ccccc1O | . | . | 9 | 2.9* | . | .
CCOc1ccc(Br)cc1/C(C)=N\NC1=NCCN1 | 4 | 18* | 14 | 15 | 58 | 52
O=C(NC1CCCc2ccccc21)C1CCN(C(=O)c2sccc2-n2cccc2)CC1 (stereo not given) | 7 | 83 | 91 | 88 | 100 | 99
CN(Cc1ccccc1)S(=O)(=O)c1ccc(C(=O)Nc2nnc(C3CC3)o2)cc1 | . | . | 19 | 19 | . | .
Cc1ccc(-c2nnc3c(C(F)(F)F)nc4ccccc4n23)cc1 | . | . | 4.7* | 8 | . | .
CCOc1ccc2nc(C)cc(Nc3ccc(N4CCOCC4)cc3)c2c1 | . | . | 68 | 60 | . | .
COC(=O)C1=C(O)C(C(=O)OC)C(c2ccc(C)cc2)C(C#N)(C#N)C1c1ccc(C)cc1 (stereo not given) | 6 | 4.0* | 21 | 18 | 80 | 83
CCS(=O)(=O)NCc1csc(-c2ccccc2)n1 | 25* | 109 | 96 | 101 | 98 | 100
COc1cccc(-c2nc3sc4c(c3c(=O)[nH]2)CCCCC4)c1 | . | . | 72 | 72 | . | .
CCc1nnc(NC(=O)CSc2nccn2-c2cccc(C)c2C)s1 | 13 | 18* | 41 | 33 | 82 | 91
COC(=O)C1CCN(C(=O)COc2cc3sc(C)nc3c3sccc23)CC1 | -9 | 35* | 81 | 89 | 89 | 99
O=C(Nc1cccc(Cl)c1)C1CCCN(S(=O)(=O)c2ccc(F)cc2)C1 (stereo not given) | 1 | 29* | 85 | 65 | 75 | 95
